Scp1 inh: Scp-1 (human) phosphatase inhibition; 0.88% of 340,000 active; Recombinant Scp1, phosphopeptide, malachite green phosphate absorbance; inhibition, % at 20 µM;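 active means inhibition above about 50% at 20 µM, limit read from the data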
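Incubation: 45 min enzyme reaction at room temperature / System: truncated SCP-1 phosphatase (76-261aa) / Reagent: Phospho 17-mer peptide substrate / Buffer or medium: Acidic Tris acetate buffer with magnesium and detergent / Signal: absorbance at 630 nm / Doses: one concentration, 20 µM, with 1.0% DMSO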
SUMO1 PPI mod: modulators of human SUMO1-mediated protein-protein interactions | SUMO1 binding to a labelled peptide, TR-FRET, 1 h | inhibition, % at 20 µM | 0.33% of 360,000 active; in the data active means inhibition above about 37%
STEP block: STEP (human) phosphatase inhibition; P54829; recombinant STEP, OMFP fluorogenic substrate, fluorescence; inhibition, % at 20 µM; 0.25% of 360,000 active; AID 588621;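 active means inhibition at 20 µM, scaled per plate between control wells, above about 37%, limit read from the data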
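Measure: Control-normalized % inhibition with plate pattern correction | Test system: STEP phosphatase, cell-free reaction | Medium: pH 6.0 Bis-Tris with DTT and Tween 20 | Technique: Fluorescence, 480/540 nm | Times: Reaction 20 min, ambient temperature | Doses: Single compound dose of 20 µM, 1% DMSO final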
LMPTP inh: blocks human LMPTP phosphatase | AID 651560 | P24666 | 0.22% of 360,000 active | inhibition, % at 20 µM | recombinant LMPTP-A, OMFP fluorogenic substrate, fluorescence intensity;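 active means compounds that cut the enzyme signal by at least half of the control window in the single-dose screen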
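material = LMPTP-A | quantity = 0.625 nM enzyme | reagent = OMFP substrate, 400 µM final | buffer or medium = Bis-Tris pH 6.0, DTT, detergent | detection = endpoint fluorescence intensity from OMFP dephosphorylation | dosing = single 20 µM dose | read-out basis = % inhibition relative to no-enzyme and uninhibited control wells | control set = no-enzyme and uninhibited controls | timing = 50 min at room temperature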
DNMT1 inh: blocks human DNA methyltransferase DNMT1 | DNMT1 molecular beacon, Hinp1I cleavage, fluorescence | P26358 | inhibition (reported as % activation of signal), % at 10 µM | AID 588458 | 0.83% of 360,000 active; in the data active means inhibition above about 50%
Rpn11 inh: inhibitors of human proteasome Rpn11. O00487. AID 588493. inhibition, % at 20 µM. 0.59% of 360,000 active. human 26S proteasome, Ub4-pepOG fluorescence polarization; 20S core pre-blocked with epoxomicin;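 active means inhibition at 20 µM, scaled to each plate's controls, above about 33%, limit read from the data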
Scp1 confirm: confirmation of human Scp-1 phosphatase inhibitors; shares compounds with Scp1 inh; recombinant SCP-1 catalytic domain, phosphate release, malachite green absorbance; inhibition, % at 20 µM; 61% of 2,500 active; AID 540281
Scp-1 MG ctr: counter-screen for Scp-1 inhibitors: colorimetric interference; 2,500 tested, under 10 active; shares compounds with Scp1 inh; Colorimetric interference counterscreen, malachite green absorbance 630 nm; AID 540313; apparent inhibition (interference), % at 20 µM;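 further: compounds added after enzyme reaction finished so only phosphate colour detection is probed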
Scp1 DSF: validation of human Scp-1 inhibitors by thermal shift binding; Recombinant SCP1, Sypro Orange thermal shift Tm; AID 540329; shares compounds with Scp1 inh; thermal shift relative to vanadate control, % at 40 µM; 25% of 1,500 active;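 active means substances whose mean melting-temperature shift, as a percentage of the reference inhibitor's shift, reaches about 5.3%, limit read from the data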
Of the large screens only hits and unclear results are named; the others gave an inactive call (follow-up assays come after a bar, where shown). Only some compounds are listed: those with a hit (about 2.3% of all), similar ones and a draw of the others.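 How the source made its calls, unless noted: active means inhibition of at least 30% at 20 µM; inactive means the rest.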

Cc1cc(=O)[nH]c(SCC(=O)Nc2ccc(C(=O)O)cc2)n1	none
Cn1cc(Cl)c(C(=O)Nc2cccc(Cl)c2Cl)n1	Scp1 inh 72.0 | Scp1 confirm 75.8 | Scp-1 MG ctr inactive | Scp1 DSF inactive
NS(=O)(=O)c1ccc(CCNC(=O)c2ccc3nccnc3c2)cc1	Scp1 inh 99, LMPTP inh 55 | Scp1 confirm 76 | Scp-1 MG ctr inactive | Scp1 DSF inactive
CC(/C=C/c1ccco1)=N\NC(=O)c1cccnc1	Scp1 inh 55 | Scp1 confirm 33 | Scp-1 MG ctr inactive | Scp1 DSF inactive
COCCn1c(SCc2nc3ccccc3c(=O)[nH]2)nc2ccccc2c1=O	none
O=c1/c(=C/c2ccc(O)c([N+](=O)[O-])c2)sc2nc3ccccc3n12	Scp1 inh 81, STEP block 90, LMPTP inh 92 | Scp1 confirm 82 | Scp-1 MG ctr inactive | Scp1 DSF 9.9
C[N+]12CCCCC1[C@@H](CO)CCC2 (stereo partly specified)	Scp1 inh 55 | Scp1 confirm inactive | Scp-1 MG ctr inactive
Cc1ccc2oc(=O)c(/C=C(\O)C(C)(C)C)nc2c1	none
CCOC(=S)SCC(=O)N1CCc2cc(OC)ccc2C1C1C(=O)CCCC1=O (stereo unspecified)	none
CC(=O)/C(C[N+]1(C)CCCCC1)=N\O	Scp1 inh 105.1 | Scp1 confirm 84.4 | Scp-1 MG ctr inactive | Scp1 DSF inactive
O=C(COC(=O)c1ccccc1NCCO)Nc1cccc(S(=O)(=O)NC2=NCCCCC2)c1	Scp1 inh 58 | Scp1 confirm 48 | Scp-1 MG ctr inactive | Scp1 DSF inactive
Cc1ccc(C(=O)N/N=C\C=C\c2ccc(Br)cc2)cn1	Scp1 inh 72 | Scp1 confirm 48 | Scp-1 MG ctr inactive | Scp1 DSF inactive
COC(=O)[C@H](CC(C)C)NC(=O)NCCC1=CCCCC1	Scp1 inh 85 | Scp1 confirm inactive | Scp-1 MG ctr inactive
Cc1ccc(C(=O)OCC(=O)NCc2cccs2)s1	none
NC(=O)CC(NC(=O)Cc1cccc2ccccc12)c1ccc(NCC2CC2)c([N+](=O)[O-])c1 (stereo unspecified)	none
CCOC(=O)c1ccc2c(c1)n(CC)c(/C=C/N(C)c1ccccc1)[n+]2CC	Scp1 inh 94 | Scp1 confirm 97 | Scp-1 MG ctr inactive | Scp1 DSF inactive
O=C(N/N=C/c1cccnc1)c1ccccc1Cl	none
N#Cc1ccccc1NC(=O)COC(=O)/C=C/c1ccc(S(=O)(=O)N2CCOCC2)cc1	none
C#CCNC(=O)C[C@@H]1C[C@@]2(C(=O)OCC)CCCC=C2N(CCC2=CCCCC2)C1=O	none (no result: Scp1 inh, STEP block, DNMT1 inh, Rpn11 inh)
CC(C)S(=O)(=O)N1CCCC(c2cc(C(=O)NCc3ccccc3)no2)C1 (stereo unspecified)	none (no result: Scp1 inh)
CN(C)S(=O)(=O)c1ccc(Cl)c(NC(=O)COC(=O)/C=C/c2ccco2)c1	Scp1 inh 69 | Scp1 confirm 46 | Scp-1 MG ctr inactive | Scp1 DSF inactive
Cc1ccccc1NC(=O)C(=O)NNC(=O)COc1ccc2ccccc2c1	Scp1 inh 51.6 | Scp1 confirm 69.2 | Scp-1 MG ctr inactive | Scp1 DSF inactive
Cc1cc(CC(=O)O)c2oc(-c3ccoc3)cc(=O)c2c1	Scp1 inh 75 (no result: SUMO1 PPI mod, STEP block, LMPTP inh, DNMT1 inh, Rpn11 inh) | Scp1 confirm 46 | Scp-1 MG ctr inactive | Scp1 DSF inactive
COc1ccc(CSCC(=O)N/N=C/c2ccc(OCC(=O)N3CCCCC3)cc2)cc1	none
O=C(N/N=C/c1ccc(-c2cccc([N+](=O)[O-])c2)o1)c1ccccc1O	Scp1 inh 74 | Scp1 confirm 77 | Scp-1 MG ctr inactive | Scp1 DSF 9.2
CC(C)(C)c1ccc(C(=O)Nc2nnc(Cc3c[nH]c4ccccc34)s2)cc1	none
CCN(CC)C(=O)COc1c(-c2ccco2)oc2ccccc2c1=O	none
Cc1ccc(C2(C)NC(=O)N(CC(=O)Nc3ccccc3C(=O)NC3CCCC3)C2=O)cc1 (stereo unspecified)	none
COC(=O)CCC(C)C1CCC2C3CCC4CC(O)CCC4(C)C3CC(O)C12C (stereo unspecified)	none
Cc1cccc(C)c1NC(=O)CN(C)C(=O)c1ccc2nc[nH]c2c1	Scp1 inh 50 | Scp1 confirm 55 | Scp-1 MG ctr inactive | Scp1 DSF inactive
CC(C)(C)c1ccc(C(=O)N2CCNC(=O)C2CC(=O)Nc2ccc(F)cc2)cc1 (stereo unspecified)	none
COc1cccc(C(=O)N2CCN(C3CCN(Cc4ccccc4)CC3)CC2)c1OC	none
Cc1ccc(NC(=O)COC(=O)/C=C/c2c(C)nn(-c3ccc(F)cc3)c2Cl)cc1F	none
C[n+]1ccc(C(=O)N/N=C/c2ccco2)cc1	Scp1 inh 60 | Scp1 confirm inactive | Scp-1 MG ctr inactive
CCCCn1c(N)c(N(CCOC)C(=O)c2cc(-c3ccco3)nc3ccccc23)c(=O)[nH]c1=O	Scp1 inh 58 | Scp1 confirm 67 | Scp-1 MG ctr inactive | Scp1 DSF inactive
CCOC(=O)/C(C#N)=C/c1ccc(OCC(=O)Nc2ccc(OC)cc2)c(OC)c1	none
Cc1c(OC(=O)c2ccc([N+](=O)[O-])cc2)c2c(c[n+]1C)COC(C)(C)OC2	Scp1 inh 67 | Scp1 confirm 79 | Scp-1 MG ctr inactive | Scp1 DSF inactive
CCc1cc(C(=O)N2CCCC(CO)(Cc3ccc(F)cc3)C2)n(C)n1 (stereo unspecified)	none
CC(=O)Nc1ccc(NC(=O)c2ccc(OCc3c(C)noc3C)cc2)cc1	Scp1 inh 59 | Scp1 confirm inactive | Scp-1 MG ctr inactive
CN(C)/N=C/C=C1\CC/C(=C\c2ccc(Br)cc2)C1=O	none
Nc1c(-c2ccccc2)c(CSc2nc3ccccc3[nH]2)nn1-c1ccc(Cl)cc1	none
CCCCCC(=O)Nc1cccc(C2=NOC3(C2)C[C@@H](C(N)=O)N(C(=O)c2ccc(Cl)cc2)C3)c1 (stereo partly specified)	Scp1 inh 66 | Scp1 confirm inactive | Scp-1 MG ctr inactive

High-throughput results deposited in PubChem BioAssay by Sanford-Burnham Center for Chemical Genomics.
